Results on 21 molecules are retold here after PubChem BioAssay AID652011 (Sanford-Burnham Center for Chemical Genomics, 2013).

Several values for one entry are separate records, joined by “and”; a condition that tells them apart may be missing. Equal entries are not always repeated.

Chain of Hypoxia-inducible factor 1-alpha (Homo sapiens) (Q16665 whole entry, looked up): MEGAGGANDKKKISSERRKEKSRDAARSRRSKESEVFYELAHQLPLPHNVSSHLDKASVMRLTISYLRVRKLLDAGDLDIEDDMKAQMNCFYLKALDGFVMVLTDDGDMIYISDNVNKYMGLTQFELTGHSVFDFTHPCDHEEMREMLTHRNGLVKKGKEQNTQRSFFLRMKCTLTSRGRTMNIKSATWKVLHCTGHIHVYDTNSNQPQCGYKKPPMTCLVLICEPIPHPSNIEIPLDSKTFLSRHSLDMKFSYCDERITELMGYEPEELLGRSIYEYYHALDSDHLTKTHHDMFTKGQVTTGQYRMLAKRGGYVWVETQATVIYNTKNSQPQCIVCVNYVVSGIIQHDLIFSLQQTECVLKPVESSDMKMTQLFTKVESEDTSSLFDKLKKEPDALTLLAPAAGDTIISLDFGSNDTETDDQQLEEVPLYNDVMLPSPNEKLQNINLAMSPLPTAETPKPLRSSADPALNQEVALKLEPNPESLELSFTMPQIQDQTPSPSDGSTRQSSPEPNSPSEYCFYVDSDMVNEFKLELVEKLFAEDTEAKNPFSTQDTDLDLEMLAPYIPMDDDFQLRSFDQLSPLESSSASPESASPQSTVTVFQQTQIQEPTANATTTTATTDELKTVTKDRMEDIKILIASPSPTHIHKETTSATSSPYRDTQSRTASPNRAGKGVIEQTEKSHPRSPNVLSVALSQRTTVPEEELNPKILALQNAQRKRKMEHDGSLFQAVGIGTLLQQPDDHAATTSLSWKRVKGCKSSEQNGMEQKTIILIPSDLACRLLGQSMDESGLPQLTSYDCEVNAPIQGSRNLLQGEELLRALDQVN

The assay deals with Hypoxia-inducible factor 1-alpha (Homo sapiens) (UniProt Q16665). Briefly: HIF reporter inhibition across pancreatic and renal lines – cell-based, luminescence, MIAPaCa-2, 786-0, panel, SAR follow-up (AID 652011). To be noted: MIAPaCa-2/PANC HIF reporter, luciferase luminescence, desferoxamine, overnight, HIF1a, run 1; at 99 µM (top of the series). A digest of the protocol: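 Reagent: Desferoxamine added before compound | Doses: Compounds from 10 mM and 0.3125 mM stocks, 1% DMSO final | Times: Overnight seeding and compound exposure, 37 °C, 5% CO2, 10-min detection | Measured by: One-Glo luciferase luminescence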
As to `CC(C)c1ccc(-c2noc(CCC(=O)NC3CC3)n2)cc1`, the inhibition was -58.4%. As for `CCNC(=O)CCc1nc(-c2ccccc2)no1`, the inhibition was -39.4%. As to `CC(C)(C)c1ccc(-c2noc(CCC(=O)NC3CCCC3)n2)cc1`, the inhibition was determined as 70.1%. On to `CCNC(=O)CCc1nc(-c2cccc(F)c2)no1`, for which the inhibition was -22%. In the case of `CCc1ccc(-c2noc(CCC(=O)NC)n2)cc1` it was -61.6%; in that of `CCc1ccc(-c2noc(CCC(=O)NC(C)(C)C)n2)cc1`, -38.3%. Take `CCNC(=O)CCc1nc(-c2ccccc2Cl)no1`: the inhibition is -17.5%.

For the molecule `CNC(=O)CCc1nc(-c2ccccc2)no1`, the inhibition is -13.3% and 12%. In the case of `CC(C)(C)c1ccc(-c2noc(CCC(=O)NCC3CCCO3)n2)cc1` (stereo unspecified), the inhibition was -24.5%.

On to `CNC(=O)CCc1nc(-c2ccc(C(C)C)cc2)no1`, for which the inhibition is -38.5%.

As to `CC(C)(C)c1ccc(-c2noc(CCC(N)=O)n2)cc1`, the inhibition was 8.32% and -17.9%. Turning to `CCNC(=O)CCc1nc(-c2ccc(C(C)(C)C)cc2)no1`, the inhibition is -11.3% and -13.8%. Turning to `CCNC(=O)CCc1nc(-c2ccc(C(C)C)cc2)no1`, the inhibition is -33%. In the case of `COc1cccc(NC(=O)CCc2nc(-c3ccc(C(C)(C)C)cc3)no2)c1` it was 74.5%. In the case of `O=C(O)CCc1nc(-c2ccccc2)no1` it was 4.64%; in that of `CCOc1ccc(-c2noc(CCC(=O)O)n2)cc1`, 73.4%. As for `CC(C)(C)c1ccc(-c2noc(CCC(=O)NCc3ccco3)n2)cc1`, the inhibition is 86.8% and 85.5%. For the molecule `CCNC(=O)CCc1nc(-c2ccc(OCC)cc2)no1`, the inhibition is -79.8%.

With `CC(C)(C)c1ccc(-c2noc(CCC(=O)N3CCCCC3)n2)cc1`, the inhibition turned out to be 102%.

Regarding `CNC(=O)CCc1nc(-c2ccc(F)cc2)no1`, the inhibition is -42.8%. Consider `CC(C)(C)c1ccc(-c2noc(CCC(=O)Nc3cccc([N+](=O)[O-])c3)n2)cc1`, for which the inhibition came out at 96.4%.

The term inhibition denotes the change of the read-out against control, counted positive when it falls.
